Experimental data from ChEMBL document CHEMBL4346700, “Structure-based modification of carbonyl-diphenylpyrimidines (Car-DPPYs) as a novel focal adhesion kinase (FAK) inhibitor against various stubborn cancer cells” (Eur J Med Chem, 2019).
The source made the active and inactive calls. No cut-off for these calls is given here.

Legend:
[1] = tested on: BXPC-3; assay: Antiproliferative activity against human BxPC3 cells assessed as reduction in cell growth incubated for 72 hrs by MTT assay; conditions: BXPC-3, 72 h
[2] = tested on: NCI/ADR-RES; assay: Antiproliferative activity against human MCF7/ADR cells assessed as reduction in cell growth incubated for 72 hrs by MTT assay
[3] = tested on: L02; assay: Cytotoxicity against human L02 cells assessed as reduction in cell growth incubated for 72 hrs by MTT assay; conditions: L02, 72 h
[4] = tested on: PANC-1; assay: Antiproliferative activity against human PANC1 cells assessed as reduction in cell growth incubated for 72 hrs by MTT assay; conditions: PANC-1, 72 h
[5] = tested on: NCI-H1975; assay: Antiproliferative activity against human NCI-H1975 cells assessed as reduction in cell growth incubated for 72 hrs by MTT assay; conditions: NCI-H1975, 72 h
[6] = tested on: ASPC1; assay: Antiproliferative activity against human AsPC1 cells assessed as reduction in cell growth incubated for 72 hrs by MTT assay; conditions: ASPC1, 72 h
[7] = Cytotoxicity against human HPDEC cells assessed as reduction in cell growth incubated for 72 hrs by MTT assay
[8] = target: Focal adhesion kinase 1 (Homo sapiens) (UniProt Q05397); assay: Inhibition of FAK in human AsPC1 cells assessed as reduction in autophosphorylation at 100 nM incubated for 72 hrs by immunoblotting analysis; format: cell-based
Focal adhesion kinase 1 (Homo sapiens), sequence (Q05397 2-1052 limits assumed): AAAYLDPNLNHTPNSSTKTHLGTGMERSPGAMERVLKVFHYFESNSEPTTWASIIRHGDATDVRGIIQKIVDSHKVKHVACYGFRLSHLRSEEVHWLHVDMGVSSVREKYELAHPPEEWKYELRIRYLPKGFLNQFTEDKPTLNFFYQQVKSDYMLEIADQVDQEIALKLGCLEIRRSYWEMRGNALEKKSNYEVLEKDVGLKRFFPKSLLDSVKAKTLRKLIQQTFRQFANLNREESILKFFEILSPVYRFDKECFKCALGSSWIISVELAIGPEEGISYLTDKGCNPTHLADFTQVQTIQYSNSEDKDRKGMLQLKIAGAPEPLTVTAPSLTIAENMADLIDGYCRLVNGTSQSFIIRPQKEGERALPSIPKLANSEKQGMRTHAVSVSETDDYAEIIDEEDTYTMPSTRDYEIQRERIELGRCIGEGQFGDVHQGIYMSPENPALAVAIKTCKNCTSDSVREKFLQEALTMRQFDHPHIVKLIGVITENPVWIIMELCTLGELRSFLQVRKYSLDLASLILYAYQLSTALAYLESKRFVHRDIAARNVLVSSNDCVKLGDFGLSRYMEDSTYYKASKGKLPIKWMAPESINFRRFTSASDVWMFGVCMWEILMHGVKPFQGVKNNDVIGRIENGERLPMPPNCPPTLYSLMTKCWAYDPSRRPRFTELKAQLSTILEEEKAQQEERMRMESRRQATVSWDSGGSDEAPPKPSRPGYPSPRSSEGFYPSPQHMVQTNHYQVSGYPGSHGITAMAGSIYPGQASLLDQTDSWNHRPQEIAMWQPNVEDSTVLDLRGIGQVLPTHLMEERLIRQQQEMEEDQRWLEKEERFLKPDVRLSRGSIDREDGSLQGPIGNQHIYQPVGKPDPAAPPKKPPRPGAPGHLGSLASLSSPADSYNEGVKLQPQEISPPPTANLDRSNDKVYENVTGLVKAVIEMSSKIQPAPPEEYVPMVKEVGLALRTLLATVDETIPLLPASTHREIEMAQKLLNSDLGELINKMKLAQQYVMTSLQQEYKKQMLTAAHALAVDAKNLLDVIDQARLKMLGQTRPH
Summary of the method: (§1)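 AsPC-1 cells were treated at 10–100 nM for 72 h and lysed. Lysates were cleared at 14,000 g for 15 min at 4 °C, and 50 µg protein was run on 8–12% SDS-PAGE and transferred to PVDF. Membranes were blocked 2 h in 5% skim milk, probed overnight at 4 °C with primary antibodies (FAK, p-FAK, MEK1, p-MEK1, ERK1/2, p-ERK1/2, β-actin) and detected by ECL.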

[9] = tested on: ASPC1; assay: Induction of apoptosis in human AsPC1 cells assessed as apoptotic bodies incubated for 72 hrs by acridine orange/ethidium bromide dye based fluorescent inverted microscopy; format: functional, cell-based
Summary of the method: (§2)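 AsPC-1 cells (about 2×10⁵ per well) were incubated 12 h, then treated with inhibitor at 150–600 nM for 72 h. Cells were washed twice with PBS and stained with AO/EB (1.0 µg/mL each in PBS). Apoptotic, necrotic and live cells were scored and counted under a fluorescent inverted microscope at 100×.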

[10] = tested on: ASPC1; assay: Effect on total MEK protein level in human AsPC1 cells at 10 to 100 nM incubated for 72 hrs by immunoblotting analysis; format: cell-based; conditions: aspc1, 72 h, 0.1 µM; summary of the method: as §1
[11] = tested on: ASPC1; assay: Induction of apoptosis in human AsPC1 cells assessed as nuclear condensation incubated for 72 hrs by acridine orange/ethidium bromide dye based fluorescent inverted microscopy; format: functional, cell-based; summary of the method: as §2
[12] = tested on: ASPC1; assay: Antitumor activity against human AsPC1 cells xenografted in BALB/cJNju-Foxn1nu/Nju mouse assessed as inhibition of tumor growth at 30 mg/kg, po for 7 days; format: functional; conditions: 168 h, read-out: TGI
Summary of the method: (§3)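 Nude mice were injected subcutaneously in the right axilla with 3×10⁶ AsPC-1 cells in 0.1 mL PBS. Three days later they were randomized into three groups and given compound orally once daily for 7 days, with controls receiving oral 25% PEG-400. Tumor volume was calculated as A×B²/2, and tumor weight was recorded; n = 3.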

[13] = tested on: ASPC1; assay: Induction of apoptosis in human AsPC1 cells assessed as nuclear fragmentation incubated for 72 hrs by acridine orange/ethidium bromide dye based fluorescent inverted microscopy; format: functional, cell-based; summary of the method: as §2
[14] = tested on: ASPC1; conditions: Homo sapiens, 125 to 1000 nM
[15] = tested on: ASPC1; assay: Antitumor activity against human AsPC1 cells xenografted in BALB/cJNju-Foxn1nu/Nju mouse assessed as inhibition of tumor growth at 60 mg/kg, po for 7 days; format: functional; conditions: 168 h, read-out: TGI; summary of the method: as §3
[16] = tested on: ASPC1; assay: Induction of apoptosis in human AsPC1 cells assessed as membrane blebbing incubated for 72 hrs by acridine orange/ethidium bromide dye based fluorescent inverted microscopy; format: functional, cell-based; summary of the method: as §2
[17] = tested on: ASPC1; assay: Effect on total ERK protein level in human AsPC1 cells at 10 to 100 nM incubated for 72 hrs by immunoblotting analysis; format: cell-based; conditions: aspc1, 72 h, 0.1 µM; summary of the method: as §1

SMILES	IC50 [1]	IC50 [4]	IC50 [5]	IC50 [6]	inhibition [8]	IC50 [2]	IC50 [3]	IC50 [7]	Activity [9]	Activity [10]	Activity [11]	inhibition in vivo at 30 mg/kg [12]	Activity [13]	inhibition [14]	inhibition in vivo at 60 mg/kg [15]	Activity [16]	Activity [17]
CNC(=O)c1ccccc1Nc1nc(Nc2ccc(N3CCOCC3)cc2OC)ncc1Cl	> 10000 nM	> 10000 nM	> 2000 nM	–	100%	> 5000 nM	–	11400 nM	–	–	–	–	–	–	–	–	–
O=C(NC1CC1)c1ccccc1Nc1nc(Nc2ccc(OCC(=O)N3CCOCC3)cc2)ncc1Cl	> 10000 nM	> 10000 nM	514 nM	> 10000 nM	–	> 5000 nM	910 nM	16700 nM	–	–	–	–	–	–	–	–	–
CNC(=O)c1ccccc1Nc1nc(Nc2ccc(SCC(=O)N3CCOCC3)cc2)ncc1Cl	2890 nM	5510 nM	413 nM	1220 nM	–	1820 nM	4330 nM	1990 nM	–	–	–	–	–	–	–	–	–

More lines, main results first:

IC50 [1]	IC50 [4]	IC50 [5]	IC50 [6]	inhibition [8]	SMILES	IC50 [2]	IC50 [3]	IC50 [7]	Activity [9]	Activity [10]	Activity [11]	inhibition in vivo at 30 mg/kg [12]	Activity [13]	inhibition [14]	inhibition in vivo at 60 mg/kg [15]	Activity [16]	Activity [17]
8730 nM	750 nM	444 nM	2600 nM	–	CCC(Oc1ccc(Nc2ncc(Cl)c(Nc3ccccc3C(=O)NC)n2)cc1)C(=O)N1CCOCC1 (configuration not stated)	2100 nM	674 nM	2170 nM	–	–	–	–	–	–	–	–	–
90 nM	4120 nM	1170 nM	105 nM	–	CNC(=O)c1ccccc1Nc1nc(Nc2ccc(CC(=O)N3CCOCC3)cc2)ncc1Cl	590 nM	3700 nM	6620 nM	Active	Non-Toxic	Active	87%	Active	Active	67%	Active	Non-Toxic
5990 nM	> 10000 nM	160 nM	1750 nM	–	CNC(=O)c1ccccc1Nc1nc(Nc2ccc(OCC(=O)N3CCOCC3)cc2)ncc1Cl	2930 nM	594 nM	4790 nM	–	–	–	–	–	–	–	–	–
5340 nM	1540 nM	495 nM	2870 nM	–	CNC(=O)c1ccccc1Nc1nc(Nc2ccc(OC(C)C(=O)N3CCOCC3)cc2)ncc1Cl (configuration not stated)	1440 nM	821 nM	1040 nM	–	–	–	–	–	–	–	–	–
